{"data": "Results gathered from unrelated publications", "cell line": "PC-3", "observed": "cell growth or viability", "note": "Protocols differ between the studies behind these lines."}
{"Structure (SMILES)": "O=C1CCc2cc(-c3cccc(OC(=O)[C@H]4[C@H](c5ccccc5)[C@@H](C(=O)O)[C@H]4c4ccccc4)c3)ccc2N1", "assay": "MTT", "IC50": "13.1 µM"}
{"Structure (SMILES)": "O=[N+]([O-])c1ccc(NCCCCN=C=S)c2nonc12", "assay": "MTT", "setting": "24 h", "IC50": "3.3 µM"}
{"Structure (SMILES)": "O=C(O)C1C(c2ccccc2)C(C(=O)Oc2cc(-c3ccc4c(c3)OCO4)ccc2-c2cncnc2)C1c1ccccc1 (stereo not drawn)", "assay": "MTT", "IC50": "17.8 µM"}
{"Structure (SMILES)": "O=C1CCP(=[Se])(c2ccccc2)CC1", "assay": "MTT", "setting": "72 h", "IC50": "> 100 µM"}
{"Structure (SMILES)": "COc1cc(C(=O)c2nc(-c3c[nH]c4cccc(C)c34)c[nH]2)cc(OC)c1OC", "assay": "MTS", "setting": "72 h", "IC50": "0.466 µM"}
{"Structure (SMILES)": "S=P1(C2CCCCC2)CCCCC1", "assay": "MTT", "setting": "72 h", "IC50": "> 100 µM"}
{"Structure (SMILES)": "C[S+]([O-])CCCCN=C=S (stereo not drawn)", "assay": "MTT", "setting": "24 h", "IC50": "33.5 µM"}
{"Structure (SMILES)": "O=C1CCP(=S)(c2ccccc2)CC1", "assay": "MTT", "setting": "72 h", "IC50": "6 µM"}
{"Structure (SMILES)": "COc1cc(C(=O)c2nc(-c3cccc4[nH]ccc34)c(Br)[nH]2)cc(OC)c1OC", "assay": "MTS", "setting": "72 h", "IC50": "> 1 µM"}
{"Structure (SMILES)": "CC[C@@]1(O)C(=O)OCc2c1cc1n(c2=O)Cc2cc3ccccc3nc2-1", "assay": "SRB", "setting": "48 h", "IC50": "0.15 µM"}
{"Structure (SMILES)": "COc1cc(C(=O)c2nc(-c3ccc4ccccc4c3)c[nH]2)cc(OC)c1OC", "assay": "MTS", "setting": "72 h", "IC50": "0.388 µM"}
{"Structure (SMILES)": "N=c1c2c(-c3ccccc3)c(-c3ccccc3)n(Cc3ccccc3)c2ncn1[C@H]1CC[C@H](O)CC1", "assay": "CCK-8", "IC50": "10.8 µM"}
